Legend:
[1] = biological target: C-C chemokine receptor type 2 (Homo sapiens, UniProt P41597); assay: Displacement of [125]MCP1 from CCR2 in human PBMCs
In short: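 Competition binding with 0.3 nM [125I]MCP-1 on human peripheral blood mononuclear cells at 23 °C. IC50 given as mean ± SD (n = 2) or mean ± SEM (n > 2). Single determinations are listed with n = 1.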

[2] = biological target: T1, C-C chemokine receptor type 1 (Homo sapiens) (UniProt P32246); assay: Inhibition of CCR1 at 10 uM
T1 sequence (whole entry): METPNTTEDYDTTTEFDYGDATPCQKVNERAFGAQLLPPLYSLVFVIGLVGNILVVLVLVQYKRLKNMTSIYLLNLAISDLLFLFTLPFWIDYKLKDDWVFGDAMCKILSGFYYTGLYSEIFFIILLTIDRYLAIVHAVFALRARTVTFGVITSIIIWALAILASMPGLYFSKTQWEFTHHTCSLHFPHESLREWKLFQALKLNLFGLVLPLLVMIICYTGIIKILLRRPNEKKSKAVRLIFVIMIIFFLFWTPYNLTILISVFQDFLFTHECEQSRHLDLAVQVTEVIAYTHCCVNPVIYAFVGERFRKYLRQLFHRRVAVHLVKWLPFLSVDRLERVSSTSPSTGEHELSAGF

Sequence of C-C chemokine receptor type 2 (P41597 whole entry): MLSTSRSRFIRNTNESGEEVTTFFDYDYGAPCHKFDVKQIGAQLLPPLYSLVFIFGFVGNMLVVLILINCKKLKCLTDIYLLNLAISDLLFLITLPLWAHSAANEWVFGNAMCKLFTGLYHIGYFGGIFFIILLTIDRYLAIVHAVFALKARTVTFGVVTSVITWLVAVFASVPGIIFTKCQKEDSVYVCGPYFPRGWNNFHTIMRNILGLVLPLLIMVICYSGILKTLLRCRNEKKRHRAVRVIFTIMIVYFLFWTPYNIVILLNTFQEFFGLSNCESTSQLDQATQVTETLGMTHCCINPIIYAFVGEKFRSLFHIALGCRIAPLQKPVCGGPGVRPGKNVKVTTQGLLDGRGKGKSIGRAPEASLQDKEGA

IC50 [1] | inhibition [2] | Structure (SMILES)
8700 nM | < 30% | CCNC(=O)C(C)(CNCc1ccc(C)cc1C)NC(=O)CNC(=O)c1cc(C(F)(F)F)ccc1N (racemic)
 | < 30% | Cc1ccc(CNC[C@H](NC(=O)CNC(=O)c2cccc(C(F)(F)F)c2)C(C)C)c(C)c1
99 nM | < 30% | Cc1ccc(CNC[C@H](NC(=O)CNC(=O)c2cccc(C(F)(F)F)c2)C(=O)NC2CCCC2)c(C)c1
7200 nM | < 30% | CC(C)(C)NC(=O)[C@H](CNCc1ccc(S(C)(=O)=O)cc1)NC(=O)CNC(=O)c1cccc(C(F)(F)F)c1
2200 nM | < 30% | Cc1ccc(CNC[C@H](CO)NC(=O)CNC(=O)c2cccc(C(F)(F)F)c2)c(C)c1
130 nM | < 30% | Cc1ccc(CNC[C@H](NC(=O)CNC(=O)c2cc(NCC(C)C)cc(C(F)(F)F)c2)C(=O)NC(C)(C)C)c(C)c1
120 nM | < 30% | Cc1ccc(CNC[C@H](NC(=O)CNC(=O)c2cccc(C(F)(F)F)c2)C(=O)NC(C)(C)C)cc1N
400 nM | < 30% | Cc1ccc(CNC[C@H](NC(=O)CNC(=O)c2cccc(C(F)F)c2)C(=O)NC(C)(C)C)c(C)c1
410 nM | < 30% | CCNC(=O)[C@H](CCNCc1ccc(C)cc1C)NC(=O)CNC(=O)c1cccc(C(F)(F)F)c1
1300 nM | < 30% | COc1cc(C)c(CNC[C@H](NC(=O)CNC(=O)c2cccc(C(F)(F)F)c2)C(=O)NC(C)(C)C)cc1C
560 nM | < 30% | CCNC(=O)[C@@H](CNCc1ccc(C)cc1C)NC(=O)CNC(=O)c1cccc(C(F)(F)F)c1
150 nM | < 30% | Cc1ccc(CNC[C@H](NC(=O)CNC(=O)c2cccc(SC(F)(F)F)c2)C(=O)NC(C)(C)C)c(C)c1
150 nM | < 30% | Cc1ccc(CNC[C@H](NC(=O)CNC(=O)c2cccc(C(F)(F)F)c2)C(=O)NC2CCCCC2)c(C)c1
110 nM | < 30% | Cc1ccc(CNC[C@H](NC(=O)CNC(=O)c2cc(NCc3ccccc3)cc(C(F)(F)F)c2)C(=O)NC(C)(C)C)c(C)c1
7000 nM | < 30% | Cc1ccc(CNC[C@H](NC(=O)CNC(=O)c2cccc(C(F)(F)F)c2)C(=O)NCc2ccccc2)c(C)c1
97 nM | < 30% | Cc1ccc(CNC[C@H](NC(=O)CNC(=O)c2cccc(C(F)(F)F)c2)C(=O)NC2CCC2)c(C)c1
47 nM | < 30% | COc1ccc(CNC[C@H](NC(=O)CNC(=O)c2cccc(C(F)(F)F)c2)C(=O)NC(C)(C)C)c(C)c1
190 nM | < 30% | Cc1ccc(CNC[C@H](NC(=O)CNC(=O)c2cccc(C(F)(F)F)c2)C(=O)NC(C)(C)CO)c(C)c1
22000 nM | < 30% | CCNC(=O)[C@@H](CNC(=O)CNC(=O)c1cccc(C(F)(F)F)c1)NCc1ccc(C)cc1C
1100 nM | < 30% | COc1ccc(CNC[C@H](NC(=O)CNC(=O)c2cccc(C(F)(F)F)c2)C(=O)NC(C)(C)C)cc1
65 nM | < 30% | Cc1ccc(CNC[C@H](NC(=O)CNC(=O)c2cccc(C(F)(F)C(F)(F)F)c2)C(=O)NC(C)(C)C)c(C)c1

IC50 [1] | inhibition [2] | Structure (SMILES)
400 nM | < 30% | Cc1ccccc1CNC[C@H](NC(=O)CNC(=O)c1cccc(C(F)(F)F)c1)C(=O)NC(C)(C)C
900 nM | < 30% | Cc1cc(C#N)ccc1CNC[C@H](NC(=O)CNC(=O)c1cccc(C(F)(F)F)c1)C(=O)NC(C)(C)C
170 nM | < 30% | Cc1ccc(CNC[C@H](NC(=O)CNC(=O)c2cccc(C(F)(F)F)c2)C(=O)NC(C)C)c(C)c1
110 nM | < 30% | CON(C)C(=O)[C@H](CNCc1ccc(C)cc1C)NC(=O)CNC(=O)c1cccc(C(F)(F)F)c1
23 nM | < 30% | Cc1ccc(CNC[C@H](NC(=O)CNC(=O)c2cc(C(F)(F)F)ccc2NCC(C)C)C(=O)NC(C)(C)C)c(C)c1
230 nM | < 30% | CNC(=O)[C@H](CNCc1ccc(C)cc1C)NC(=O)CNC(=O)c1cccc(C(F)(F)F)c1
130 nM | < 30% | CCNC(=O)[C@@H](NC(=O)CNC(=O)c1cccc(C(F)(F)F)c1)[C@@H](C)NCc1ccc(C)cc1C
110 nM | < 30% | Cc1ccc(CNC[C@@H](NC(=O)CNC(=O)c2cccc(C(F)(F)F)c2)C(=O)NC(C)(C)C)c(C)c1
160 nM | < 30% | Cc1cc(Br)ccc1CNC[C@H](NC(=O)CNC(=O)c1cccc(C(F)(F)F)c1)C(=O)NC(C)(C)C
17 nM | < 30% | Cc1ccc(CN2CC[C@@H](NC(=O)CNC(=O)c3cccc(C(F)(F)F)c3)C2)c(C)c1
60 nM | < 30% | Cc1ccc(CNC[C@H](NC(=O)CNC(=O)c2cccc(C(F)(F)F)c2)C(=O)NCC2CC2)c(C)c1
630 nM | < 30% | Cc1ccc(CNC[C@@H](NC(=O)CNC(=O)c2cccc(C(F)(F)F)c2)C(N)=O)c(C)c1
110 nM | < 30% | CCNC(=O)[C@H](CNCc1ccc(C)cc1C)NC(=O)CNC(=O)c1cccc(C(F)(F)F)c1
190 nM | < 30% | Cc1ccc(CNC[C@H](NC(=O)CNC(=O)c2cccc(OC(F)(F)F)c2)C(=O)NC(C)(C)C)c(C)c1
200 nM | < 30% | C=CCNC(=O)[C@H](CNCc1ccc(C)cc1C)NC(=O)CNC(=O)c1cccc(C(F)(F)F)c1
260 nM | < 30% | Cc1ccc(CNC[C@H](NC(=O)CNC(=O)c2cccc(C(F)(F)F)c2)C(=O)N2CCCC2)c(C)c1
28 nM | < 30% | Cc1ccc(CNC[C@H](NC(=O)CNC(=O)c2cc(OC(F)(F)F)ccc2N)C(=O)NC(C)(C)C)c(C)c1
150 nM | < 30% | CCNC(=O)[C@H](CCN(C)Cc1ccc(C)cc1C)NC(=O)CNC(=O)c1cccc(C(F)(F)F)c1
55 nM | < 30% | Cc1ccc(CNC[C@H](NC(=O)CNC(=O)c2cccc(C(F)(F)F)c2)C(=O)NCC(F)(F)F)c(C)c1
320 nM | < 30% | Cc1ccc(CNC[C@@H](CO)NC(=O)CNC(=O)c2cccc(C(F)(F)F)c2)c(C)c1
90 nM | < 30% | Cc1ccc(CNC[C@H](NC(=O)CNC(=O)c2cc(C(F)(F)F)ccc2NC(=O)C2CCCCC2)C(=O)NC(C)(C)C)c(C)c1

IC50 [1] | inhibition [2] | Structure (SMILES)
770 nM | < 30% | Cc1ccc(CNCC[C@H](NC(=O)CNC(=O)c2cccc(C(F)(F)F)c2)C(=O)NC(C)(C)C)c(C)c1
16 nM | < 30% | CNc1cc(C(=O)NCC(=O)N[C@@H](CNCc2ccc(C)cc2C)C(=O)NC(C)(C)C)cc(C(F)(F)F)c1
1200 nM | < 30% | Cc1ccc(CNC[C@H](NC(=O)CNC(=O)c2cccc(C(F)(F)F)c2)C(=O)Nc2ccccc2)c(C)c1
670 nM | < 30% | Cc1ccc(CNC[C@H](NC(=O)CNC(=O)c2cccc(C(F)(F)F)c2)C(=O)NC(C)(C)C)cc1[N+](=O)[O-]
690 nM | < 30% | COc1ccc(CNC[C@H](NC(=O)CNC(=O)c2cccc(C(F)(F)F)c2)C(=O)NC(C)(C)C)c(C)c1C
15000 nM | < 30% | COC(=O)[C@@H](CNC(=O)CNC(=O)c1cccc(C(F)(F)F)c1)NCc1ccc(C)cc1C
380 nM | < 30% | CCc1ccccc1CNC[C@H](NC(=O)CNC(=O)c1cccc(C(F)(F)F)c1)C(=O)NC(C)(C)C
120 nM | < 30% | CCC(C)(C)NC(=O)[C@H](CNCc1ccc(C)cc1C)NC(=O)CNC(=O)c1cccc(C(F)(F)F)c1
65 nM | < 30% | Cc1ccc(CNC[C@H](NC(=O)CNC(=O)c2cc(C(F)(F)F)ccc2NC(=O)OC(C)C)C(=O)NC(C)(C)C)c(C)c1
100 nM | < 30% | Cc1ccc(CNC[C@H](NC(=O)CNC(=O)c2cccc(C(F)(F)F)c2)C(=O)NC2(C)CC2)c(C)c1
1000 nM | < 30% | COC(=O)[C@@H](CNCc1ccc(C)cc1C)NC(=O)CNC(=O)c1cccc(C(F)(F)F)c1
5500 nM | < 30% | Cc1ccc(CNC[C@H](NC(=O)CNC(=O)c2cccc(C(F)(F)F)c2)C(=O)O)c(C)c1
490 nM | < 30% | Cc1ccc(CNC[C@H](NC(=O)CNC(=O)c2cccc(C(F)(F)F)c2)C(=O)N2CCOCC2)c(C)c1
36 nM | < 30% | CCc1ccc(CNC[C@H](NC(=O)CNC(=O)c2cccc(C(F)(F)F)c2)C(=O)NC(C)(C)C)c(C)c1
88 nM | < 30% | Cc1ccc(CNC[C@H](NC(=O)CNC(=O)c2cccc(C(F)(F)F)c2)C(=O)NC2CC2)c(C)c1
1700 nM | < 30% | CC(C)(C)NC(=O)[C@H](CNCc1ccc(Br)cc1)NC(=O)CNC(=O)c1cccc(C(F)(F)F)c1
750 nM | < 30% | Cc1ccc(CNC[C@H](NC(=O)CNC(=O)c2cccc(C(F)(F)F)c2)C(=O)NC(C)(C)C)cc1
1500 nM | < 30% | COC(=O)[C@H](CNCc1ccc(C)cc1C)NC(=O)CNC(=O)c1cccc(C(F)(F)F)c1
5600 nM | < 30% | CCCCc1ccc(CNC[C@H](NC(=O)CNC(=O)c2cccc(C(F)(F)F)c2)C(=O)NC(C)(C)C)cc1
 | < 30% | Cc1ccc(CNC[C@@H](C)NC(=O)CNC(=O)c2cccc(C(F)(F)F)c2)c(C)c1

Reference: ChEMBL document CHEMBL1139795, “Capped diaminopropionamide-glycine dipeptides are inhibitors of CC chemokine receptor 2 (CCR2)” (Bioorg Med Chem Lett, 2007)
